Screening data deposited in PubChem by Johns Hopkins Ion Channel Center.
Rows were chosen to be rich in hits. Some 2.9% of all compounds tested hit in one or more screens of this group.
TRPC6 activator – mouse TRPC6 channel activators, primary screen, cell-based, HEK293, membrane potential dye; hit rate 0.13% among 310,000; B-score at 10 µM; AID 2550, 2010; Short transient receptor potential channel 6 (Mus musculus), Q61143; HEK293-TRPC6 membrane potential dye fluorescence; stronger effect = higher value;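 active means B-score of the integrated fluorescence ratio above library mean plus 3 SD, and starting fluorescence ratio within library mean plus 5 SD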;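 further: higher score means more depolarization so channel activation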
TRPC4 block – inhibitors of mouse TRPC4 channel, primary screen, Fluo4 calcium, HEK293 TRPC4beta/mu-opioid cells. hit rate 0.39% among 300,000. B-score at 10 µM. AID 2247, 2010. DAMGO-evoked Fluo4 calcium flux; stronger effect = lower value. Short transient receptor potential channel 4 (Mus musculus), Q9QUQ5;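 active means B-score over 3 SD under the library average, no early fluorescence shift, positive overall ratio signal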
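Assay system: TRPC4beta/mu-opioid receptor HEK293 cell line; compound dosing: single concentration per test compound; detection: Fluo4 Ca2+ flux fluorescence; evaluation: per-well B score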
Kir21 inh – inhibitors of mouse Kir2.1 inward-rectifier potassium channel | HEK293-Kir2.1, FluxOR thallium flux fluorescence; stronger effect = lower value | hit rate 0.85% among 310,000 | B-score at 10 µM;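 active means fluorescence ratio B-score at or below minus 3 SD of library scores, with starting-brightness B-score within 2 SD, cut at about -4.2 in these data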;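 further: channel flux triggered by added potassium and thallium sulfate stimulus; B-score of peak minus minimum fluorescence over baseline after thallium stimulus; more negative B-score means stronger Kir2.1 block with less thallium influx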
Target sequence (P35561 whole entry, looked up): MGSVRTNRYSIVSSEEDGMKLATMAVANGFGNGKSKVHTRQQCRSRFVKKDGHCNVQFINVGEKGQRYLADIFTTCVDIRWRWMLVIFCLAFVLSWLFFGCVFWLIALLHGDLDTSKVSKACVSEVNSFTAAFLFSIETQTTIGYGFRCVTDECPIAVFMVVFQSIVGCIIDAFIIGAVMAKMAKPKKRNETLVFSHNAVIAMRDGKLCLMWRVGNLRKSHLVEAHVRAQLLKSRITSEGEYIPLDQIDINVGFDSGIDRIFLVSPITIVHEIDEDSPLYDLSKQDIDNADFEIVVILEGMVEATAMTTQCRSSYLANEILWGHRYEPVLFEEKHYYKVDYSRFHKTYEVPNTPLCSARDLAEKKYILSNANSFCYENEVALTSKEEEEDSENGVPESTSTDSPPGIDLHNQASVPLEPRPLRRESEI
TRPC4 PAM – positive allosteric modulators of TRPC4, primary screen, cell-based, mouse TRPC4beta, HEK293 mu-opioid, Fluo-4 calcium; Short transient receptor potential channel 4 (Mus musculus), Q9QUQ5; DAMGO EC20, Fluo-4 Ca2+ flux; stronger effect = higher value; B-score at 10 µM; hit rate 0.42% among 310,000;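 active means B-score of calcium response area above 5 SD of library B-scores, with initial fluorescence ratio within 5 SD of library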;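 further: B-score of integrated fluorescence ratio over time as area under calcium response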
TRPC4 act – activators of mouse TRPC4 channel, primary screen, Fluo4 calcium, HEK293 TRPC4beta/mu-opioid cells; hit rate 0.49% among 310,000; Fluo4 calcium fluorescence; stronger effect = higher value; B-score at 10 µM; Short transient receptor potential channel 4 (Mus musculus), Q9QUQ5;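 active means B-score above 5 SD of library B-scores, and initial fluorescence ratio not above library mean plus 5 SD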;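 further: positive B-score marks a calcium rise read as TRPC4 activation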
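Assay system: HEK293 stable line with TRPC4beta plus mu-opioid receptor. Times: dye 45 min RT, read 110 s. Measured by: kinetic Fluo4 calcium fluorescence. Measure: B score of integrated ratio. Controls: assay buffer as low control, maximal DAMGO as high control.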
TRPC6 inhibitor – mouse TRPC6 channel inhibitors, primary screen, cell-based, HEK293, membrane potential dye; AID 2553, 2010; B-score at 10 µM; hit rate 1.1% among 310,000; ACh-evoked depolarization; stronger effect = lower value; Short transient receptor potential channel 6 (Mus musculus), Q61143;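 active means B-score under library mean minus 3 SD, initial fluorescence not abnormally high, positive integrated signal ratio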;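 further: B-score derived from integrated fluorescence ratio over the kinetic read; more negative B-score means stronger inhibition of depolarization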
Active calls of the source: *; i = inactive.

SMILES	TRPC6 activator	TRPC4 block	Kir21 inh	TRPC4 PAM	TRPC4 act	TRPC6 inhibitor
Cc1ccc(Sc2ccc(CO)cc2[N+](=O)[O-])cc1	i	-7*	0.91	i	i	i
O=C(CN1CCOCC1)Nc1ccccc1Sc1ccc(Cl)cc1	i	i	-5.17*	i	i	i
Cc1ccc(Nc2nc(NCCCN3CCOCC3)nc(N)c2[N+](=O)[O-])cc1	i	-6*	-0.49	i	i	i
Clc1nc(-c2ccccc2)c2ccccc2n1	i	i	-0.03	i	i	i
Cn1cnc([N+](=O)[O-])c1S(=O)(=O)c1ccc(Cl)cc1	i	i	-6.83*	i	i	i
CCOc1ccc(-c2c(C(=O)N/N=C/c3ccc(OC(C)C)cc3)nnn2-c2nonc2N)cc1	i	i	-0.23	i	i	i
CCCc1c(-c2ccc(O)cc2)nn(-c2ccc(O)cc2)c1-c1ccc(O)cc1	i	i	-1.81	27*	i	i
O=[N+]([O-])c1cc([N+](=O)[O-])c2cccnc2c1Oc1ccccc1O	i	i	-8.86*	i	i	i
CN(Cc1ccc(F)cc1)C(=O)c1sccc1-c1ccccc1	i	i	-7.83*	i	i	i
CCCn1ncc(CN2CCC(Cc3cccc(F)c3)(C(=O)OCC)CC2)c1C	i	i	0	i	i	i
Cc1ccc(NC(=S)NC2CC3CCCC(C2)N3Cc2cccs2)cc1 (centres undefined)	i	i	-2.65	i	48*	i
O=C(CN1CCCCCC1)N1c2ccccc2Sc2ccccc21	i	-7*	-2	i	i	i
C/C=C/c1ccc(OCCCCOc2ccccc2F)c(OC)c1	i	i	0.98	i	i	i
Cc1ccc(S(=O)(=O)NCC2COc3ccccc3O2)cc1 (centres undefined)	i	i	-1.92	i	i	i
C/C=C(\C)CN1CCC(n2nccc2NC(=O)CCc2ccccc2)CC1	i	-6*	-0.46	i	46*	i
CCOC(=O)N1CCN(C(=O)COc2ccc(Cl)c(C)c2)CC1	i	i	0.53	i	i	i
Cc1cc2c3c(c1)C1(C(=O)N3C(C)(C)CC2C)C(C#N)=C(N)Oc2n[nH]c(C)c21 (centres undefined)	i	i	0.86	i	i	i
COC(=O)c1cc(NC(=O)CC2CCCC2)cc(C(=O)OC)c1	i	i	0	i	i	i
O=C(/C=C/c1cccnc1)c1ccc(F)c(F)c1	i	i	-5.35*	i	i	i
CC(C)CCn1c(N2CCN(c3cccc(Cl)c3)CC2)nc2c1c(=O)[nH]c(=O)n2C	i	i	0.1	16*	i	i
COc1cccc(C(=O)OC2CCCN(C)C2)c1 (centres undefined)	i	i	-1.03	i	129*	i
COc1ccc(CC(=O)Nc2ccc(S(=O)(=O)Nc3cc(C)on3)cc2)cc1OC	i	i	-0.06	i	i	i
OC1(c2ccc(F)cc2)CN(c2ccccc2)C2=[N+]1CCS2 (centres undefined)	i	-6*	-1.26	i	i	i
O=C(CN1CCCCC1)Nc1ccccc1Oc1ccccc1	i	-5*	-5.56*	i	i	i
CN(CCC#N)C(=O)c1cc2c(Cl)nc3ccccc3c2s1	i	i	0.41	i	i	i
SMILES	TRPC6 activator	TRPC4 block	Kir21 inh	TRPC4 PAM	TRPC4 act	TRPC6 inhibitor
CCCCC(c1nnnn1CC1CCCO1)N1CCN(c2nc3ccccc3s2)CC1 (centres undefined)	i	i	-0.21	i	88*	i
COc1ccc(OC(C)C(=O)NCCC2=CCCCC2)cc1 (centres undefined)	i	i	-6.36*	i	i	i
CC(=O)NCCc1nc2ccccc2n1Cc1cccc(C)c1	i	i	0.38	i	i	i
Cn1nnnc1SCCNCc1cc(Cl)ccc1OCc1ccccc1	i	i	-2.07	i	i	i
FC(F)(F)c1cc(Sc2ccccc2)nc(-c2ccccn2)n1	i	i	0.26	i	i	i
CC(=O)Oc1ccc(N(C(C)=O)S(=O)(=O)c2cc([N+](=O)[O-])ccc2C)cc1	i	i	-0.36	i	i	i
CC1CN(S(=O)(=O)c2cccc(C(F)(F)F)c2)CC(C)O1 (centres undefined)	i	i	-4.38*	i	i	i
COc1cccc(S(=O)(=O)c2nc(C)c3c(n2)CCC3)c1	i	i	0.48	i	i	i
CCCCc1ccc(NC(=O)CSc2nnc(C)c(=O)n2N)cc1	i	i	1.41	24*	i	i
Cc1nnc(C)c2c(C)n(-c3ccccc3N)c(C)c12	i	i	0.58	i	i	i
Cc1ccc(C)c(CN2CCC(CNC(=O)CCc3nnc4ccc(N5CCCCC5)nn34)CC2)c1	i	i	-0.03	i	126*	i
COc1cc2c(cc1OC)C(C)N(CCN1C(=O)c3ccccc3C1=O)CC2 (centres undefined)	i	i	-0.02	i	i	i
CC(C)c1ccccc1NC(=O)COC(=O)Cc1c[nH]c2ccccc12	i	i	-5.42*	i	i	i
CCCCN(CCCC)/C(N)=N/c1nc(C)cc(C)n1	i	-7*	-2.27	i	i	i
Cc1ccc(-n2c(=O)c3sccc3n(Cc3cc(=O)n4ccccc4n3)c2=O)cc1F	i	i	0	i	i	i
COc1cccc(C2=NN(C(=O)c3ccco3)C(c3ccco3)C2)c1 (centres undefined)	i	-6*	0.96	i	i	i
O=[N+]([O-])c1ccc(Sc2cccc[n+]2[O-])c2nonc12	i	i	-6.34*	i	i	i
O=C(CSc1nnnn1C1CCCCC1)Nc1ccc(F)cc1	i	i	-1.13	i	i	i
